Assay results from different studies.
Compare with care: the assays were run in different laboratories.
PBRM1 bromodomain: Protein polybromo-1, bromodomain (PBRM1, Homo sapiens, UniProt Q86U86)
BRD2 BD1: Bromodomain-containing protein 2, BD1 (BRD2, Homo sapiens, UniProt P25440)
PBRM1 BD2: Protein polybromo-1, BD2 (PBRM1, Homo sapiens, UniProt Q86U86)
ADORA2B: Adenosine receptor A2b (ADORA2B, Homo sapiens, UniProt P29275)

Compound | target | test | test system | setting | quantity | result
C[S+]([O-])c1ccc(-c2nc(-c3ccncc3)c(-c3ccc(F)cc3)[nH]2)cc1 (stereo not drawn) | PBRM1 bromodomain | thermal stability, DSF |  | 10 µM | ΔTm | 1.33 °C
NS(=O)(=O)c1ccc(Nc2nc(-c3ccc(F)cc3)c3ccccc3n2)cc1 | BRD2 BD1 | binding, competition with immobilised ligand |  | 1 µM | remaining binding | 4%
CCC/C=C1\CCn2c1nc(=O)c1c(Cl)cccc12 | PBRM1 BD2 | thermal stability, DSF |  | 100 µM | ΔTm | 3.03 °C
Cc1ccc(C(=O)Nc2ccc(CN3CCN(C)CC3)c(C(F)(F)F)c2)cc1C#Cc1cnc2cccnn12 | Casein kinase I isoform alpha-like (CSNK1A1L, Homo sapiens, UniProt Q8N752) | enzyme activity |  | 23.5 nM | remaining activity | 100%
CC/C=C1\CCn2c1nc(=O)c1c(Cl)cccc12 | PBRM1 BD2 | thermal stability, DSF |  | 100 µM | ΔTm | -0.23 °C
Oc1ccc(-c2nc(-c3ccncc3)c(-c3ccc(F)cc3)[nH]2)cc1 | Protein polybromo-1, BD1 (PBRM1, Homo sapiens, UniProt Q86U86) | thermal stability, DSF |  | 10 µM | ΔTm | 0 °C
CC(C)(C)C/C=C1\CCn2c1nc(=O)c1c(Cl)cccc12 | PBRM1 BD2 | thermal stability, DSF |  | 100 µM | ΔTm | 4.96 °C
CN(C)C1CCN(CC#Cc2nn(C3CCCC3)c3nc(NCc4ccccc4)ncc23)C1 (stereo not drawn) | Insulin receptor (INSR, Homo sapiens, UniProt P06213) | enzyme activity, inhibitor, FRET |  | 10 µM | inhibition | 31%
CCCN1CCCn2c1nc1c2c(=O)n(C)c(=O)n1C | ADORA2B | ligand displacement, radioligand |  | 10 µM, cell membranes | inhibition | 1%
CCC(/C=C1\CCn2c1nc(=O)c1ccc(O)cc12)CC | PBRM1 BD2 | thermal stability, DSF |  | 100 µM | ΔTm | 3.49 °C
CCC1=C[C@@H]2CN(C1)Cc1c([nH]c3ccccc13)[C@@](C(=O)OC)(c1cc3c(cc1OC)N(C)[C@H]1[C@@](O)(C(=O)OC)[C@H](OC(C)=O)[C@]4(CC)C=CCN5CC[C@]31[C@@H]54)C2 | Organic cation/carnitine transporter 2 (SLC22A5, Homo sapiens, UniProt O76082) | transporter uptake, inhibitor | HEK293 | 100 µM | remaining activity | 15.3%
O=C(O)c1cccc(NC(c2ccccc2)c2ccc3ccccc3c2O)c1 (stereo not drawn) | CAAX prenyl protease 2 (Homo sapiens, UniProt Q9Y256) | enzyme activity, inhibitor |  | 10 µM | remaining activity | < 40%
Cc1cnc(Nc2ccc(OCCN3CCCC3)cc2)nc1Nc1cccc(S(=O)(=O)NC(C)(C)C)c1 | PBRM1 BD2 | thermal stability, DSF |  | 10 µM | ΔTm | 0.23 °C
COCCOc1ccc(N2CCN(CCn3ncc4c3nc(N)n3nc(-c5ccco5)nc43)CC2)cc1 | ADORA2B | ligand displacement, radioligand |  | 10 µM, cell membranes | inhibition | 25%
O=c1nc2n(c3cccc(Cl)c13)CC/C2=C\c1ccccc1 | PBRM1 BD2 | thermal stability, DSF |  | 100 µM | ΔTm | -6.11 °C
Cc1oc2cc3oc(=O)c(C)c(C)c3cc2c1C | Aldehyde dehydrogenase, mitochondrial (ALDH2, Homo sapiens, UniProt P05091) | enzyme activity, inhibitor, absorbance |  | 10 µM | remaining activity | 20.7%
Nc1ncnc2occ(-c3ccc(NC(=O)Nc4cc(C(F)(F)F)ccc4F)cc3)c12 | Receptor tyrosine-protein kinase erbB-3 (ERBB3, Homo sapiens, UniProt P21860) | cell-free assay, inhibitor |  | 20 µM | remaining signal | 73%
CCC(/C=C1\CCn2c1nc(=O)c1c(Cl)cccc12)CC | PBRM1 bromodomain | thermal stability, DSF |  | 100 µM | ΔTm | 10.3 °C
Cc1cc2c(cc1N1C(=O)c3cccc4c(Cl)ccc(c34)C1=O)n(C)c(=O)n2C | BRD2 BD1 | thermal stability, DSF |  | 10 µM | ΔTm | 0.3 °C
CCCOc1ccc(OC)c(F)c1C(=O)c1ccc(C(=O)N[C@@H]2CNC[C@H]2NC(=O)c2ccc3[nH]ncc3c2)cc1 | Serine/threonine-protein kinase N2 (PKN2, Homo sapiens, UniProt Q16513) | enzyme activity, inhibitor |  | 0.5 µM | remaining activity | 14%
CCC(/C=C1\CCCn2c1nc(=O)c1c(Cl)cccc12)CC | PBRM1 bromodomain | thermal stability, DSF |  | 100 µM | ΔTm | 5.82 °C
